Columns and labels:
[1] = tested on: colon cancer cell line HCT-116; experiment: Cell viability assay; type: cell-based; details: Homo sapiens, HCT-116, 72 h, read-out: Antiproliferative IC50 HCT116
[2] = tested on: melanoma cell line SK-MEL-2; experiment: Cell viability assay; type: cell-based; details: Homo sapiens, SK-MEL-2, 72 h, read-out: Antiproliferative IC50 SK-MEL-2
HDAC1 = HDAC1 (Homo sapiens, UniProt Q13547); experiment: In vitro HDAC enzyme assay; type: biochemical; details: for inhibition at 0.5 µM: read-out: Inhibition% (inhibition rate, IR) against HDAC1, at a concentration of 500 nM
Sequence of HDAC1 (Q13547 whole entry): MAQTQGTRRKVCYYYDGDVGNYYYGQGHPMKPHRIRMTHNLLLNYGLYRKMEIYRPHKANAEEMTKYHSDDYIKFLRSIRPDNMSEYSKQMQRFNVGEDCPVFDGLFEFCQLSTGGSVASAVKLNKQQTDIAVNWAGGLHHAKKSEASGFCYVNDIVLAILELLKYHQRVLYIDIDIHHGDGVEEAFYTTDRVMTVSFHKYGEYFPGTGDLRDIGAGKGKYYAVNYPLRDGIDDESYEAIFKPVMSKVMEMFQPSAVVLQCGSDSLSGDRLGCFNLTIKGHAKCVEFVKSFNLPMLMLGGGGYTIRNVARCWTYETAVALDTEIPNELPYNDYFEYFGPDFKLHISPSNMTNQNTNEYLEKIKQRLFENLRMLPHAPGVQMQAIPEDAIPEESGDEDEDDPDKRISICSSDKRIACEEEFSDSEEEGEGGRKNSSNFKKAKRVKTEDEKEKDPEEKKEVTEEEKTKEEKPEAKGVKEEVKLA

[3] = tested on: normal bone marrow cells HS-5; experiment: Cell viability assay; type: cell-based; details: 72 h, read-out: Antiproliferative IC50 HS-5
Method in brief: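 Cells grown in IMDM with 20% FBS, 100 U per mL penicillin and 100 μg per mL streptomycin, then plated in 96-well format. Test compound exposure was 72 h. Alamar blue solution (1 mM, as added) was then applied for a further 5–6 h, and […] was read at 530/590 nm. Data were normalized to vehicle, as means of three independent measurements (standard errors <20%), and IC50 was calculated.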

## O=C(CCCCCCNC(=O)c1cnc(N(c2ccccc2)c2ccccc2)nc1)NO [ACY-1215, reference compound]
[1]
  IC50: 3.87 ± 0.11 µM
[2]
  IC50: 4.5 ± 0.14 µM

## COc1ccc(CN2Cc3[nH]c4ccccc4c3C[C@H]2C(=O)NCCCCCCC(=O)NO)cc1 [Compound 9a, (S)-N-(7-(Hydroxyamino)-7-oxoheptyl)-2-(4-methoxybenzyl)-2,3,4,9-tetrahydro-1H-pyrido[3,4-b]indole-3-carboxamide]
HDAC1; duplicate
  inhibition at 0.5 µM: 31.8%

## COc1ccc([C@H]2N[C@H](C(=O)NCCCCCC(=O)NO)Cc3c2[nH]c2ccccc32)cc1 [Compound 9b, (1R,3S)-N-(6-(Hydroxyamino)-6-oxohexyl)-1-(4-methoxyphenyl)-2,3,4,9-tetrahydro-1H-pyrido[3,4-b]indole-3-carboxamide]
HDAC1; duplicate
  inhibition at 0.5 µM: 23.2%

## COc1ccc([C@H]2N[C@H](C(=O)NCCCCCCC(=O)NO)Cc3c2[nH]c2ccccc32)cc1 [Compound 9c, (1R,3S)-N-(7-(Hydroxyamino)-7-oxoheptyl)-1-(4-methoxyphenyl)-2,3,4,9-tetrahydro-1H-pyrido[3,4-b]indole-3-carboxamide]
HDAC1; duplicate
  inhibition at 0.5 µM: 41.3%

## O=C(CCCCCNC(=O)[C@@H]1Cc2c([nH]c3ccccc23)[C@@H](c2ccccc2)N1)NO [Compound 9d, (1R,3S)-N-(6-(Hydroxyamino)-6-oxohexyl)-1-phenyl-2,3,4,9-tetrahydro-1H-pyrido[3,4-b]indole-3-carboxamide]
HDAC1; duplicate
  inhibition at 0.5 µM: 39.6%

## COc1ccc(CN2[C@H](C)c3[nH]c4ccccc4c3C[C@H]2C(=O)NCCCCCC(=O)NO)cc1 [Compound 9e, (1R,3S)-N-(6-(Hydroxyamino)-6-oxohexyl)-2-(4-methoxybenzyl)-1-methyl-2,3,4,9-tetrahydro-1H-pyrido[3,4-b]indole-3-carboxamide]
HDAC1; duplicate
  inhibition at 0.5 µM: 58.1%

## COc1ccc(CN2[C@H](C)c3[nH]c4ccccc4c3C[C@H]2C(=O)NCCCCCCC(=O)NO)cc1 [Compound 9f, (1R,3S)-N-(7-(Hydroxyamino)-7-oxoheptyl)-2-(4-methoxybenzyl)-1-methyl-2,3,4,9-tetrahydro-1H-pyrido[3,4-b]indole-3-carboxamide]
HDAC1; duplicate
  inhibition at 0.5 µM: 40.8%

## O=C(CCCCCCNC(=O)[C@@H]1Cc2c([nH]c3ccccc23)[C@@H](c2ccc(Cl)cc2)N1)NO [Compound 9g, (1R,3S)-1-(4-Chlorophenyl)-N-(7-(hydroxyamino)-7-oxoheptyl)-2,3,4,9-tetrahydro-1H-pyrido[3,4-b]indole-3-carboxamide]
HDAC1; duplicate
  inhibition at 0.5 µM: 65.4%

## COc1ccc([C@H]2N[C@H](C(=O)NCCCCCCC(=O)NO)Cc3c2[nH]c2ccccc32)cc1OC [Compound 9h, (1R,3S)-1-(3,4-Dimethoxyphenyl)-N-(7-(hydroxyamino)-7-oxoheptyl)-2,3,4,9-tetrahydro-1H-pyrido[3,4-b]indole-3-carboxamide]
HDAC1; duplicate
  inhibition at 0.5 µM: 46.5%

## O=C(CCCCCCNC(=O)[C@@H]1Cc2c([nH]c3ccccc23)[C@@H](C2CC2)N1)NO [Compound 9i, (1R,3S)-1-Cyclopropyl-N-(7-(hydroxyamino)-7-oxoheptyl)-2,3,4,9-tetrahydro-1H-pyrido[3,4-b]indole-3-carboxamide]
HDAC1; duplicate
  inhibition at 0.5 µM: 77.3%

## COc1ccc(CN2Cc3[nH]c4ccccc4c3C[C@@H]2C(=O)NCCCCCCC(=O)NO)cc1 [Compound 13a, (R)-N-(7-(Hydroxyamino)-7-oxoheptyl)-2-(4-methoxybenzyl)-2,3,4,9-tetrahydro-1H-pyrido[3,4-b]indole-3-carboxamide]
HDAC1; duplicate
  inhibition at 0.5 µM: 44.3%

## COc1ccc([C@@H]2N[C@@H](C(=O)NCCCCCC(=O)NO)Cc3c2[nH]c2ccccc32)cc1 [Compound 13b, (1S,3R)-N-(6-(Hydroxyamino)-6-oxohexyl)-1-(4-methoxyphenyl)-2,3,4,9-tetrahydro-1H-pyrido[3,4-b]indole-3-carboxamide]
HDAC1; duplicate
  inhibition at 0.5 µM: 49.2%

## COc1ccc([C@@H]2N[C@@H](C(=O)NCCCCCCC(=O)NO)Cc3c2[nH]c2ccccc32)cc1 [Compound 13c, (1S,3R)-N-(7-(Hydroxyamino)-7-oxoheptyl)-1-(4-methoxyphenyl)-2,3,4,9-tetrahydro-1H-pyrido[3,4-b]indole-3-carboxamide]
HDAC1
  IC50: 0.047 ± 0.00125 µM
HDAC1; at a concentration of 500 nM, duplicate, 0.5 µM
  Inhibition% (inhibition rate, IR) against HDAC1: 81.6%
HDAC1; duplicate
  inhibition at 0.5 µM: 66%

## COc1ccc(CN2[C@@H](C(=O)NCCCCCC(=O)NO)Cc3c([nH]c4ccccc34)[C@@H]2C)cc1 [Compound 13e, (1S,3R)-N-(6-(Hydroxyamino)-6-oxohexyl)-2-(4-methoxybenzyl)-1-methyl-2,3,4,9-tetrahydro-1H-pyrido[3,4-b]indole-3-carboxamide]
HDAC1
  IC50: 0.0536 ± 0.0025 µM
HDAC1; duplicate
  inhibition at 0.5 µM: 84.8%
[1]
  IC50: 8.34 ± 0.24 µM
[2]
  IC50: 9.65 ± 0.46 µM
[3]
  IC50: > 50 µM

## COc1ccc(CN2[C@@H](C(=O)NCCCCCCC(=O)NO)Cc3c([nH]c4ccccc34)[C@@H]2C)cc1 [Compound 13f, (1S,3R)-N-(7-(Hydroxyamino)-7-oxoheptyl)-2-(4-methoxybenzyl)-1-methyl-2,3,4,9-tetrahydro-1H-pyrido[3,4-b]indole-3-carboxamide]
HDAC1
  IC50: 0.0224 ± 0.00084 µM
HDAC1; duplicate
  inhibition at 0.5 µM: 91.4%
[1]
  IC50: 4.22 ± 0.12 µM
[2]
  IC50: 5.7 ± 0.12 µM
[3]
  IC50: > 50 µM

## O=C(CCCCCCNC(=O)[C@H]1Cc2c([nH]c3ccccc23)[C@H](C2CC2)N1Cc1ccccc1)NO [Compound 13g, (1S,3R)-2-Benzyl-1-cyclopropyl-N-(7-(hydroxyamino)-7-oxoheptyl)-2,3,4,9-tetrahydro-1H-pyrido[3,4-b]indole-3-carboxamide]
HDAC1
  IC50: 0.0104 ± 0.00065 µM
HDAC1; duplicate
  inhibition at 0.5 µM: 98.2%
[1]
  IC50: 3.2 ± 0.09 µM
[2]
  IC50: 3.16 ± 0.08 µM
[3]
  IC50: > 50 µM

## O=C(CCCCCNC(=O)[C@H]1Cc2c([nH]c3ccccc23)[C@H](c2ccc(Cl)cc2)N1)NO [Compound 13h, (1S,3R)-1-(4-Chlorophenyl)-N-(6-(hydroxyamino)-6-oxohexyl)-2,3,4,9-tetrahydro-1H-pyrido[3,4-b]indole-3-carboxamide]
HDAC1; duplicate
  inhibition at 0.5 µM: 51.3%

## O=C(CCCCCCNC(=O)[C@H]1Cc2c([nH]c3ccccc23)[C@H](c2ccc(Cl)cc2)N1)NO [Compound 13i, (1S,3R)-1-(4-Chlorophenyl)-N-(7-(hydroxyamino)-7-oxoheptyl)-2,3,4,9-tetrahydro-1H-pyrido[3,4-b]indole-3-carboxamide]
HDAC1; duplicate
  inhibition at 0.5 µM: 66%
[1]
  IC50: 7.55 ± 0.18 µM
[2]
  IC50: 7.84 ± 0.26 µM
[3]
  IC50: > 50 µM

## COc1ccc([C@@H]2N[C@@H](C(=O)NCCCCCCC(=O)NO)Cc3c2[nH]c2ccccc32)cc1OC [Compound 13j, (1S,3R)-1-(3,4-Dimethoxyphenyl)-N-(7-(hydroxyamino)-7-oxoheptyl)-2,3,4,9-tetrahydro-1H-pyrido[3,4-b]indole-3-carboxamide]
HDAC1; duplicate
  inhibition at 0.5 µM: 72.5%

Source: article PMC11027041 (RSC Advances, 2024)
